For data set [1], the system named is Human immunodeficiency virus 1. The data set can be described thus: Antiviral activity against wild-type HIV-1 infected in HEK293T cells co-transfected with VSVG protein assessed as time required for 50% failure of viral replication at 10 uM by luciferase reporter gene assay. It is filed as functional, HEK-293T. In outline:
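Time-of-addition run: HEK 293T cells seeded 6 × 10^4/well, held overnight at 37 °C, then infected with VSVG/HIV-wt pseudoparticles (t = 0 at particle addition). Compounds added at a final 10 μM at 0, 2, 4, 6, 8, 10, 12, 14 or 16 h. Cells lysed 48 h post-infection and luciferase activity measured.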
A general note: A reporter such as luciferase makes a cellular process visible.

The test system of a further data set is HEK-293T. Nature of the data set: Cytotoxicity against human 293T cells at 10 uM after 48 hrs. It is filed as cell-based. In short, it runs like this: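 293T cells at the anti-HIV assay culture conditions (seeded 6 × 10^4 cells/well the day before), compound in DMSO incubated 48 h without virus; viability read with a cell proliferation assay kit.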
In data set [2] the test system is Human immunodeficiency virus 1. The data set can be described thus: Ratio of EC50 for HIV-1 expressing reverse transcriptase K103N/P225H double mutant to EC50 for wild-type HIV-1. In kind it is functional. In short, it runs like this:
(§1)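 Fold change, computed as the EC50 against each VSV-G-pseudotyped NNRTI-resistant RT-mutant HIV-1 divided by the EC50 against wild-type pseudovirus. Both EC50s come from the 293T single-cycle luciferase infection assay, with compound added 15 min before infection and read at 48 h.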

In data set [3] the test system is Human immunodeficiency virus 1. Nature of the data set: Ratio of EC50 for HIV-1 expressing reverse transcriptase K103N/G190A double mutant to EC50 for wild-type HIV-1. It is filed as functional. In short, it runs like this: as §1
Data set [4] deals with Human immunodeficiency virus 1. Nature of the data set: Ratio of EC50 for HIV-1 expressing reverse transcriptase K103N/V108I double mutant to EC50 for wild-type HIV-1. It is filed as functional. In outline: as §1
The subject of data set [5] is Human immunodeficiency virus 1. Nature of the data set: Ratio of EC50 for HIV-1 expressing reverse transcriptase L100I/K103N double mutant to EC50 for wild-type HIV-1. In kind it is functional. In short, it runs like this:
as §1

The test system of data set [6] is Human immunodeficiency virus 1. The data set can be described thus: Ratio of EC50 for HIV-1 expressing reverse transcriptase K103N mutant to EC50 for wild-type HIV-1. In kind it is functional. In short, it runs like this:
as §1

The test system of data set [7] is Human immunodeficiency virus 1. The data set can be described thus: Antiviral activity against HIV-1 expressing reverse transcriptase K103N/P225H double mutant infected in human 293T cells co-transfected with VSVG protein assessed as inhibition of viral-replication incubated 15 mins prior to viral-infection measured after 48 hrs by luciferase reporter gene assay. It is filed as functional, organism-based. The following applies: Human immunodeficiency virus 1, HEK-293T. In short, it runs like this:
(§2)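 VSV-G-pseudotyped single-cycle HIV made by Ca3(PO4)2 co-transfection of 293T cells with env-deficient pNL4-3.luc.R-E- (wild-type or RT mutant) vector; medium changed 16 h post-transfection, supernatant harvested at 48 h, filtered, diluted to 0.2 ng p24/mL. Target 293T cells seeded 6 × 10^4/well the day before; compounds in DMSO added 15 min pre-infection; luciferase of lysates read 48 h post-infection.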

Data set [8] concerns Human immunodeficiency virus 1. Nature of the data set: Antiviral activity against HIV-1 expressing reverse transcriptase K103N/G190A double mutant infected in human 293T cells co-transfected with VSVG protein assessed as inhibition of viral-replication incubated 15 mins prior to viral-infection measured after 48 hrs by luciferase reporter gene assay. It is filed as functional, organism-based. The following applies: Human immunodeficiency virus 1, HEK-293T. In short, it runs like this:
as §2

Data set [9] deals with Human immunodeficiency virus 1. Nature of the data set: Antiviral activity against HIV-1 expressing reverse transcriptase K103N/V108I double mutant infected in human 293T cells co-transfected with VSVG protein assessed as inhibition of viral-replication incubated 15 mins prior to viral-infection measured after 48 hrs by luciferase reporter gene assay. In kind it is functional, organism-based. The following applies: Human immunodeficiency virus 1, HEK-293T. In outline:
as §2

The test system of data set [10] is Human immunodeficiency virus 1. Nature of the data set: Antiviral activity against HIV-1 expressing reverse transcriptase L100I/K103N double mutant infected in human 293T cells co-transfected with VSVG protein assessed as inhibition of viral-replication incubated 15 mins prior to viral-infection measured after 48 hrs by luciferase reporter gene assay. In kind it is functional, organism-based. The following applies: Human immunodeficiency virus 1, HEK-293T. In short, it runs like this:
as §2

The test system of data set [11] is Human immunodeficiency virus 1. The data set can be described thus: Antiviral activity against HIV-1 expressing reverse transcriptase K103N mutant infected in human 293T cells co-transfected with VSVG protein assessed as inhibition of viral-replication incubated 15 mins prior to viral-infection measured after 48 hrs by luciferase reporter gene assay. The following applies: Human immunodeficiency virus 1, HEK-293T. It is filed as functional, organism-based. In short, it runs like this: as §2

In data set [12] the target is Human immunodeficiency virus type 1 reverse transcriptase (Human immunodeficiency virus 1) (UniProt Q72547). Nature of the data set: (§3) Inhibition of HIV-1 reverse transcriptase after 1 hr by spectrophotometry. In short, it runs like this: (§4)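 RNA-dependent DNA polymerase activity. Started with reverse transcriptase, 1 h at 37 °C. Product captured on streptavidin plate 1 h at 37 °C, TMB 15 min, stopped with H2SO4, OD450. Dose-response EC50.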

For data set [13], the target named is Human immunodeficiency virus type 1 reverse transcriptase (Human immunodeficiency virus 1, UniProt Q72547). The description is as §3. In outline: as §4
Data set [14] has as its system Human immunodeficiency virus 1. Nature of the data set: Antiviral activity against wild-type HIV-1 infected in human 293T cells co-transfected with VSVG protein assessed as inhibition of viral-replication incubated 15 mins prior to viral-infection measured after 48 hrs by luciferase reporter gene assay. The following applies: Human immunodeficiency virus 1, HEK-293T. In kind it is functional, organism-based. In outline:
as §2

Turning to `Cc1cn([C@H]2C[C@H](N=[N+]=[N-])[C@@H](CO)O2)c(=O)[nH]c1=O` [ZIDOVUDINE], the Time in data set [1] was 11.59 h.

Consider `Cc1cc(O)c2c(c1C=O)O[C@]1(C2)[C@H](C)CC[C@H]2C(C)(C)[C@H](O)CC[C@@]21C`, for which the Activity result with HEK-293T was “Non-toxic”.

As a reminder, the EC50 is the concentration that produces a half-maximal response. For the compound `CC(=O)CN1Cc2c(cc(O)c3c2O[C@]2(C3)[C@H](C)CC[C@H]3C(C)(C)[C@H](O)CC[C@@]32C)C1=O`, the “Ratio EC50” value in [2] is on record as 0.7; in data set [3] it was 1.7; in [4], 1.6; in data set [5], 2.8; in [6], 0.8. In addition, the EC50 was 6.2 µM in data set [7]; 14.2 µM in data set [8]; 13.3 µM in [9]; 23.8 µM in data set [10]; 7 µM in [11]; 50 µM in [13]. The EC50 in data set [14] came out at 8.4 µM. For the same compound, in [12], the inhibition entry was “Dose-dependent effect”. Further, the Time in data set [1] amounted to 12.66 h. Also, in the data set on HEK-293T, the Activity result is listed as “Non-toxic”.

`C[C@@H]1CC[C@H]2C(C)(C)[C@H](O)[C@H](O)C[C@]2(C)[C@@]12Cc1c(O)cc(CO[C@H]3O[C@H](CO)[C@@H](O)[C@H](O)[C@H]3O)c(C=O)c1O2`: the Activity result in the data set with HEK-293T is recorded as “Non-toxic”.

For `COC(=O)CC[C@@H](C(=O)O)N1Cc2c(cc(O)c3c2O[C@]2(C3)[C@H](C)CC[C@H]3C(C)(C)[C@H](O)CC[C@@]32C)C1=O`, in the data set on HEK-293T, the Activity entry is recorded as “Non-toxic”.

For `C[C@@H]1CC[C@H]2C(C)(C)[C@H](O)C(O)C[C@]2(C)[C@@]12Cc1c(O)cc(CO)c(C=O)c1O2` (some centres undefined), the Activity result with HEK-293T is given as “Non-toxic”.

Turning to `C[C@@H]1CC[C@H]2C(C)(C)[C@H](O)CC[C@]2(C)[C@@]12Cc1c(O)cc(CO)c(C=O)c1O2`, the Activity entry in the data set on HEK-293T is on record as “Non-toxic”.

Take `COC(=O)[C@H](CCC(=O)O)N1Cc2c(cc(O)c3c2O[C@]2(C3)[C@H](C)CC[C@H]3C(C)(C)[C@H](O)CC[C@@]32C)C1=O`: in the data set on HEK-293T, the Activity entry was “Non-toxic”.

For the compound `O=C1Nc2ccc(Cl)cc2[C@@](C#CC2CC2)(C(F)(F)F)O1` [EFAVIRENZ], in data set [1], the Time came to 13.06 h.

In the case of `C[C@@H]1CC[C@H]2C(C)(C)[C@H](O)CC[C@]2(C)[C@@]12Cc1c(O)cc3c(c1O2)CN(CCCCN1Cc2c(cc(O)c4c2O[C@]2(C4)[C@H](C)CC[C@H]4C(C)(C)[C@H](O)CC[C@@]42C)C1=O)C3=O`, the Activity entry in the data set on HEK-293T was “Non-toxic”.

For `C[C@@H]1CC[C@H]2C(C)(C)[C@H](O)CC[C@]2(C)[C@@]12Cc1c(O)cc3c(c1O2)CN(CCCCCN1Cc2c(cc(O)c4c2O[C@]2(C4)[C@H](C)CC[C@H]4C(C)(C)[C@H](O)CC[C@@]42C)C1=O)C3=O`, the Activity result in the data set on HEK-293T was “Non-toxic”.

For `Cc1ccnc2c1NC(=O)c1cccnc1N2C1CC1` [NEVIRAPINE], the EC50 was found to be 23.3 µM in data set [7]; 51.9 µM in [8]; 7.5 µM in [9]; 3.3 µM in data set [10]; 2.3 µM in data set [11]; 0.023 µM in [14].

In the case of `Cc1nnc(C(=O)NC(C)(C)c2nc(C(=O)NCc3ccc(F)cc3)c(O)c(=O)n2C)o1`, the Time in data set [1] worked out at 17.78 h.

As for `C[C@@H]1CC[C@H]2C(C)(C)[C@H](O)CC[C@]2(C)[C@@]12Cc1c(O)cc(CO[C@H]3O[C@H](CO)[C@@H](O)[C@H](O)[C@H]3O)c(C=O)c1O2`, in the data set with HEK-293T, the Activity result is “Non-toxic”.

Consider `C[C@@H]1CC[C@H]2C(C)(C)[C@H](O)CC[C@]2(C)[C@@]12Cc1c(O)cc3c(c1O2)CN([C@@H](CCC(=O)O)C(=O)O)C3=O`, for which the Activity result in the data set on HEK-293T was “Non-toxic”.

For the origin of these results see ChEMBL document CHEMBL3091373, “Phenylspirodrimanes with anti-HIV activity from the sponge-derived fungus Stachybotrys chartarum MXH-X73” (J Nat Prod, 2013).
